In ChEMBL document CHEMBL1641499, “Towards echinomycin mimetics by grafting quinoxaline residues on glycophane scaffolds” (Bioorg Med Chem, 2011):
Activity calls are given as the source filed them. The calls are words filed in the database; no cut-off is given here.

Columns and labels:
Conditions in all cases: Bos taurus
[1] = tested on: Calf thymus DNA; assay: Binding affinity to calf thymus DNA assessed as change on melting temperature (reference value: 76 degC)
[2] = tested on: Calf thymus DNA; assay: Binding affinity to calf thymus DNA at 20 uM after 20 mins by UV spectrophotometer analysis; assay type: nucleic-acid assay
Procedure, shortened: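 Compound stock diluted in cuvette to 20 µM final with degassed 100 mM NaCl, 10 mM NaH2PO4, pH 7.0. Calf thymus DNA was added from stock. After each addition the sample was heated to 65 °C and cooled slowly (5 °C/min), and the UV-vis spectrum was recorded 20 min later at 25 °C. DNA concentration was set from ε260 = 6600 M−1 cm−1.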

[3] = tested on: Calf thymus DNA; assay: Binding affinity to calf thymus DNA assessed as fluorescence enhancement at 20 uM by steady state fluorescence emission spectroscopic analysis relative to control

Row | SMILES | Tm [1] [°C] | Activity [2] | fold change (FC) [3]
1 | CS[C@H]1SC[C@H]2C(=O)N(C)[C@@H](C(C)C)C(=O)OC[C@@H](NC(=O)c3cnc4ccccc4n3)C(=O)N[C@@H](C)C(=O)N(C)[C@@H]1C(=O)N(C)[C@@H](C(C)C)C(=O)OC[C@@H](NC(=O)c1cnc3ccccc3n1)C(=O)N[C@@H](C)C(=O)N2C | 79 | Active | –
2 | C=CCCCO[C@H]1O[C@H](C(=O)N(Cc2ccc(CN(Cc3cnc4ccccc4n3)C(=O)[C@H]3O[C@H](OCCCC=C)[C@H](O)[C@@H](O)[C@@H]3O)cc2)Cc2cnc3ccccc3n2)[C@@H](O)[C@H](O)[C@H]1O | 81 | Active | 2.8
3 | O=C1[C@H]2O[C@H](OCCC/C=C/CCCO[C@H]3O[C@H](C(=O)N(Cc4cnc5ccccc5n4)Cc4ccc(cc4)CN1Cc1cnc4ccccc4n1)[C@@H](O)[C@H](O)[C@H]3O)[C@H](O)[C@@H](O)[C@@H]2O | 79 | Active | –
4 | O=C1[C@H]2O[C@H](OC/C=C/CO[C@H]3O[C@H](C(=O)N(Cc4cnc5ccccc5n4)Cc4ccc(cc4)CN1Cc1cnc4ccccc4n1)[C@@H](O)[C@H](O)[C@H]3O)[C@H](O)[C@@H](O)[C@@H]2O | 78 | Active | 5.5
5 | C=CCO[C@H]1O[C@H](C(=O)N(Cc2ccc(CN(Cc3cnc4ccccc4n3)C(=O)[C@H]3O[C@H](OCC=C)[C@H](O)[C@@H](O)[C@@H]3O)cc2)Cc2cnc3ccccc3n2)[C@@H](O)[C@H](O)[C@H]1O | 79 | Active | 2.8
